Test results reported in ChEMBL document CHEMBL3421535, “Antioxidative compounds from Garcinia buchananii stem bark” (J Nat Prod, 2015).
“And” between values parts separate entries of the source, which are not always exact repeats. Equal entries are not always repeated.

Legend:
Type in all cases: physicochemical
[1] = Antioxidant activity assessed as trolox equivalent of APPH radical scavenging activity preincubated for 30 mins followed by APPH addition measured after 90 mins by hydrophilic-ORAC fluorescence assay; details: 1.5 h
Method in brief: (§1)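 Hydrophilic TEAC (ABTS) or hydrophilic ORAC run by the previously reported method. Each sample was measured in quadruplicate; values are mean ± SD.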

[2] = Antioxidant activity assessed as trolox equivalent of […] radical scavenging activity preincubated for 30 mins followed by […] addition measured after 90 mins by lipophilic-ORAC fluorescence assay; details: 1.5 h
Method in brief: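 Lipophilic ORAC adapted from the Madrona procedure. Trolox standards (200, 100, 50, 25, 12.5 μM) and sample dilutions were made in 7% (w/v) randomly methylated β-cyclodextrin in acetone/H2O (1:1), which also served as blank. Fluorescein and AAPH were prepared in 10 mM phosphate buffer, pH 7.4. AAPH was added after incubation. Read-out otherwise as H-ORAC; quadruplicate, mean ± SD.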

[3] = Antioxidant activity assessed as trolox equivalent of ABTS radical scavenging activity after 10 mins by hydrophilic-TEAC fluorescence assay; method in brief: as §1
[4] = Antioxidant activity assessed as trolox equivalent of ABTS radical scavenging activity after 10 mins by lipophilic-TEAC […] assay
Method in brief: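 Lipophilic ABTS TEAC, a modification of the H-TEAC method. Trolox standards (1000, 500, 250, 125, 62.5 μM) and sample dilutions were prepared in 50% DMSO/H2O. Pure DMSO was added to give 10% final DMSO. Processing and measurement followed H-TEAC; quadruplicate, mean ± SD.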

[5] = Antioxidant activity assessed as H2O2 scavenging activity after 15 mins
Method in brief: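 H2O2 scavenging run by the previously reported method. Each sample was measured in triplicate; values are mean ± SD.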

[6] = Antioxidant activity assessed as trolox equivalent of ABTS radical scavenging activity measured for 1 to 6 mins by lipophilic-TEAC […] assay
Method in brief: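 Lipophilic TEAC adapted from the hydrophilic ABTS method: Trolox standards (1000, 500, 250, 125, 62.5 μM) and sample dilutions made in 50% DMSO. Pure DMSO added to wells, giving 10% DMSO final. Otherwise processed, measured and handled as in H-TEAC. Quadruplicate analyses, mean ± SD.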

[7] = Antioxidant activity assessed as trolox equivalent of […] radical scavenging activity preincubated for 30 mins followed by […] addition measured every 1.14 mins for 120 mins by lipophilic-ORAC fluorescence assay; details: 2 h
Method in brief: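 Lipophilic ORAC (modified Madrona procedure): Trolox standards (200–12.5 μM) and samples diluted in 7% RMCD in acetone/water 1:1. Fluorescein and AAPH prepared in 10 mM phosphate buffer pH 7.4. Fluorescein mixed with standard, sample or RMCD blank, incubated as in H-ORAC, then AAPH added. Read-out and data handling as in H-ORAC. Quadruplicate, mean ± SD.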

SMILES	Activity [1] [mmolequiv/mmol]	Activity [2]	Activity [3] [mmolequiv/mmol]	Activity [4] [mmolequiv/mmol]	EC50 [5] [µM]	Activity [6] [mMequiv]	Activity [7] [umolequiv/umol]
O=C1c2c(O)cc(O)c([C@@H]3C(=O)c4c(O)cc(O)cc4O[C@H]3c3ccc(O)c(O)c3)c2O[C@H](c2ccc(O)c(O)c2)[C@H]1O	13.73	15 mmolequiv/mmol	5.58	5.29	2.8		
O=C1c2c(cc(O)c([C@@H]3C(=O)c4c(O)cc(O)cc4O[C@H]3c3ccc(O)c(O)c3)c2O)O[C@H](c2ccc(O)c(O)c2)[C@H]1O	7.54	14.56 mmolequiv/mmol	3.5	4.95	8.5		
COc1cc(C(=O)c2c(O)cc3c(c2OC)C=CC(C)(C)O3)ccc1O	2.44	4.87 mmolequiv/mmol	0.4	1.04	≤ 53.4		
COc1c(O)ccc2c1Oc1cc(O)c(CC=C(C)C)c(O)c1C(=O)O2	2.5	4.34 mmolequiv/mmol	0.89	1.68	≤ 45.4		
O=C1c2c(O)cc(O)c(-c3coc4cc(O)cc(O)c4c3=O)c2O[C@H](c2ccc(O)c(O)c2)[C@H]1O	4.38	6.96 mmolequiv/mmol	1.48	2.92	17.5		
CC(C)=CCc1c(O)cc2oc3c(O)c(O)ccc3c(=O)c2c1O	1.06	3.81 mmolequiv/mmol	0.89	2.96	19.7		
O=c1c2cc(O)ccc2oc2cccc(O)c12	2.43	2.95 mmolequiv/mmol	0.4	1.33	80.2		
O=C1CC(c2ccc(O)cc2)Oc2cc(O)cc(O)c21 (racemic)	6.2	7.35 mmolequiv/mmol	1.98	2.94	8.6	1.14	
O=C1c2c(O)cc(O)cc2O[C@H](c2ccc(O)c(O)c2)C1O (single isomer, unassigned) [(+)-TAXIFOLIN]	6.61	9.3 mmolequiv/mmol	2.48	2.84	11.3		
Oc1cc(O)c2c(c1)O[C@H](c1ccc(O)c(O)c1)[C@H](O)C2 [(-)-EPICATECHIN]	9.98	15.69 mmolequiv/mmol	3.71	5.01	4.1		
O=C1O[C@H]([C@@H](O)CO)C(O)=C1O [ASCORBIC ACID]	0.62	0.73 mmolequiv/mmol	1.16	1.09	24.2	1.05	
Cc1cc(C(C)(C)C)c(O)c(C(C)(C)C)c1 [BUTYLATED HYDROXYTOLUENE]		0.2 mmolequiv/mmol and 0.12 umolequiv/umol		0.76		0.27	
CC(C)=CC[C@H]1C[C@@]23C[C@@H](CC=C(C)C)C(C)(C)[C@@](CC=C(C)C)(C(=O)C(C(=O)c4ccc(O)c(O)c4)=C2OC1(C)C)C3=O [CAMBOGIN]	0.6	3.68 mmolequiv/mmol	0.48	1.67	83.3		
C=C(C)[C@@H](CC=C(C)C)C[C@@]12C[C@@H](CC=C(C)C)C(C)(C)[C@@](CC=C(C)C)(C(=O)C(C(=O)c3ccc(O)c(O)c3)=C1O)C2=O [GARCINOL]	1.28	3.44 mmolequiv/mmol	0.81	1.92	15.7		
CC1(C)C=Cc2c(cc3oc4c(O)c(O)ccc4c(=O)c3c2O)O1 [JACAREUBIN]	1.16	2.74 mmolequiv/mmol	0.84	2.06	26.3		
O=c1c(O)c(-c2ccc(O)c(O)c2)oc2cc(O)cc(O)c12 [QUERCETIN]	9.36	11.94 mmolequiv/mmol	4.85	4.84	6.1	3.1	10.4
